Data: ChEMBL document CHEMBL5126596, “Design and synthesis of a novel non peptide CN-NFATc signaling inhibitor for tumor suppression in triple negative breast cancer” (Eur J Med Chem, 2022)
The source made the active and inactive calls. The calls are words filed in the database; no cut-off is given here.

Key:
[1] = target: T1, Nuclear factor of activated T-cells, cytoplasmic 1 (Homo sapiens) (UniProt O95644); assay: Inhibition of NFATC activity in human PBMC cells assessed as reduction of IL2 gene expression preincubated for 2 hrs followed by ionomycin/phorbol 12-myristate 13-acetate stimulation and measured after 4 hrs by RT-PCR analysis; type: cell-based; settings: dose 2-50 µM, time 6.0 hrs, DDE = dose-dependent effect
T1 sequence (whole entry): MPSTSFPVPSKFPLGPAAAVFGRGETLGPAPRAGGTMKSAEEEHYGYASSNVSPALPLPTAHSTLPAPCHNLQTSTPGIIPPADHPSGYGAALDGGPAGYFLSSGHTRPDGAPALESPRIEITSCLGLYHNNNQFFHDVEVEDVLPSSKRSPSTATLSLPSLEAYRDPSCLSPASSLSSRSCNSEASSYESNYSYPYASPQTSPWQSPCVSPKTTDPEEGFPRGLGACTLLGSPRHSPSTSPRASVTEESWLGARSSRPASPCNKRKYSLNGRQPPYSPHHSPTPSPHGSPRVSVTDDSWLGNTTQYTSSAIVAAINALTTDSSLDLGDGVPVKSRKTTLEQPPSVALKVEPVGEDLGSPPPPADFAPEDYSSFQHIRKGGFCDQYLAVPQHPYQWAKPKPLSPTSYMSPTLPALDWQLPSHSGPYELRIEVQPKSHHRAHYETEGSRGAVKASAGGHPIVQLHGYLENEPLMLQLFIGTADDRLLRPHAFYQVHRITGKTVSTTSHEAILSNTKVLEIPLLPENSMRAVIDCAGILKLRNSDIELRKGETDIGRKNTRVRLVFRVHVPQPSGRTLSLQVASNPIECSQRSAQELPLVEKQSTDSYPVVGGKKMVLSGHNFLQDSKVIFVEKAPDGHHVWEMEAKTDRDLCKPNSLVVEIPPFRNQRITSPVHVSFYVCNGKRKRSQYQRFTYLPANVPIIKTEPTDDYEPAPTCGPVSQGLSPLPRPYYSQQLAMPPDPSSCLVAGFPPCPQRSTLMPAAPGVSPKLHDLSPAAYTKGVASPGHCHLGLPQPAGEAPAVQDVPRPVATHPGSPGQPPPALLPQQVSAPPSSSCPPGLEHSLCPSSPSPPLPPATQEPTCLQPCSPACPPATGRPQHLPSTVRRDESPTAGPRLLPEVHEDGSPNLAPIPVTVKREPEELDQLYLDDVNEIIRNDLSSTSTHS
Method in brief: (§1)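 Isolated hPBMC treated with compound at 50, 10 and 2 μM for 2 h. Stimulated without washout with 1 μM ionomycin, 20 nM PMA and 10 mM CaCl₂ for 4 h. RNA extracted and 1 μg reverse-transcribed; qPCR run with UPL probes. Fold change by ΔΔCT. Mean ± SD of 3 independent experiments in triplicate.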

[2] = tested on: CD4+ve Th; assay: Immunosuppressive activity in human CD4+ve Th cells assessed as inhibition of T cell proliferation […] by [3H]-thymidine incorporation based scintillation counter method; type: functional; settings: dose <= 10.0 µM, DDE = dose-dependent effect
[3] = Toxicity in BALB/c mouse xenografted with mouse 4T1 cells assessed as effect on health conditions at 50 mg/kg, […]; type: organism-based; settings: in vivo, ip
[4] = target: T1, Nuclear factor of activated T-cells, cytoplasmic 1 (Homo sapiens); assay: Inhibition of NFATC activity in human CD4+ T cells assessed as reduction of IFN gamma secretion preincubated for 2 hrs followed by anti-CD3/CD28 stimulation and measured after 48 hrs by ELISA; type: cell-based; settings: CD4+ve Th
Method in brief: (§2)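 Donor CD4⁺ T cells (1 × 10⁵/well) treated with 10 or 1 μM compound for 2 h. Compound left in place during activation with anti-CD3/CD28 beads (10 cells/bead). IL-2 and IFNγ measured by ELISA in supernatants after 48 h. Mean ± SEM.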

[5] = target: T1, Nuclear factor of activated T-cells, cytoplasmic 1 (Homo sapiens); assay: Inhibition of NFATC activity in HEK293T cells at 5 to 50 uM preincubated for 2 hrs followed by ionomycin/phorbol 12-myristate 13-acetate stimulation and measured after 4 hrs by luciferase reporter assay; type: cell-based; settings: dose 5-50 µM, time 6.0 hrs
Method in brief: (§3)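 HEK 293T cells (7.5 × 10⁴/well) co-transfected by CaCl₂ method with 100 ng 3xNFAT-luc and 1 ng pRLnull as transfection control. At 24 h, compound added for 2 h, then stimulated with 1 µM ionomycin, PMA and CaCl₂ for 4 h (20 ng/ml PMA and 2 mM CaCl₂ per figure legend). Luciferase read from crude extracts, relative to stimulated no-compound control (100%). Single doses 50 and 5 μM; dose-response 0.1–50 μM. IC50 by nonlinear regression; 3 experiments in triplicate.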

[6] = tested on: 4T1; assay: Antitumor activity against mouse 4T1 cells xenografted in BALB/c mouse assessed as decrease in tumor weight at 50 mg/kg, ip measured after 15 days; settings: time 15.0 day
[7] = tested on: 4T1; assay: Anti-angiogenesis activity against mouse 4T1 cells xenografted in BALB/c mouse at 50 mg/kg, ip measured after 15 days by anti-CD31 staining based immunohistochemistry analysis; type: functional, organism-based; settings: time 15.0 day
[8] = target: Protein phosphatase 3 catalytic subunit alpha (Homo sapiens) (UniProt Q08209); assay: Displacement of carboxyfluorescein labelled NFATc2 derived PRIEIT peptide from human CNAalpha (2 to 347 residues) at 10 uM preincubated for 15 mins followed by CF-PRIEIT addition and measured after 15 mins by fluorescence polarization assay; settings: time 30.0 min
Method in brief: (§4)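 FP competition assay: 10 µM human CNAα (residues 2–347) preincubated with compound for 15 min at rt. CF-tagged NFATc2 SPRIEIT peptide (10 nM) then added for a further 15 min. Read at excitation 485 nm / emission 535 nm. Triplicates from at least three independent experiments.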

[9] = Toxicity in BALB/c mouse assessed as aberrant behavior at 50 mg/kg, ip administered for 5 days and measured on day 7; type: organism-based; settings: in vivo, 120 h, time 5 day
Method in brief: (§5)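 BALB/c mice given 50 mg/kg ip daily, Monday to Friday, and killed on day seven. Monitored for macroscopic clinical signs, behavior, weight loss and general health.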

[10] = target: Protein phosphatase 3 catalytic subunit alpha (Homo sapiens) (UniProt Q08209); assay: Displacement of carboxyfluorescein labelled NFATc2 derived PRIEIT peptide from human CNAalpha (2 to 347 residues) at 10 to 100 uM preincubated for 15 mins followed by CF-PRIEIT addition and measured after 15 mins by fluorescence polarization assay; settings: dose 10-100 µM, time 30.0 min; method in brief: as §4
[11] = target: T1, Nuclear factor of activated T-cells, cytoplasmic 1 (Homo sapiens); assay: Inhibition of NFATC activity in human CD4+ T cells assessed as reduction of IL-2 secretion preincubated for 2 hrs followed by anti-CD3/CD28 stimulation and measured after 48 hrs by ELISA; type: cell-based; settings: CD4+ve Th; method in brief: as §2
[12] = Toxicity in BALB/c mouse assessed as loss of body weight at 50 mg/kg, ip administered for 5 days and measured on day 7; type: organism-based; settings: in vivo, 120 h, time 5 day; method in brief: as §5
[13] = target: T1, Nuclear factor of activated T-cells, cytoplasmic 1 (Homo sapiens); assay: Inhibition of NFATC activity in human PBMC cells assessed as reduction of IFN gamma gene expression preincubated for 2 hrs followed by ionomycin/phorbol 12-myristate 13-acetate stimulation and measured after 4 hrs byRT-PCR analysis; type: cell-based; settings: dose 2-50 µM, time 6.0 hrs, DDE = dose-dependent effect; method in brief: as §1
[14] = Toxicity in BALB/c mouse xenografted with mouse 4T1 cells assessed as effect on body weight at 50 mg/kg, […]; type: organism-based; settings: in vivo, ip
[15] = target: T1, Nuclear factor of activated T-cells, cytoplasmic 1 (Homo sapiens); assay: Inhibition of NFATC activity in HEK293T cells preincubated for 2 hrs followed by ionomycin/phorbol 12-myristate 13-acetate stimulation and measured after 4 hrs by luciferase reporter assay; type: cell-based; settings: dose 0.1-50 µM, time 6.0 hrs, DDE = dose-dependent effect; method in brief: as §3
[16] = Toxicity in BALB/c mouse assessed as clinical signs of abnormal constitution at 50 mg/kg, ip administered for 5 days and measured on day 7; type: organism-based; settings: in vivo, 168 h, time 7 day; method in brief: as §5
[17] = target: Protein phosphatase 3 catalytic subunit alpha (Homo sapiens) (UniProt Q08209); assay: Displacement of carboxyfluorescein labelled NFATc2 derived PRIEIT peptide from human CNAalpha (2 to 347 residues) at 100 uM preincubated for 15 mins followed by CF-PRIEIT addition and measured after 15 mins by fluorescence polarization assay; settings: time 30.0 min; method in brief: as §4
[18] = target: T1, Nuclear factor of activated T-cells, cytoplasmic 1 (Homo sapiens); assay: Inhibition of NFATC activity in HEK293T cells at 50 uM preincubated for 2 hrs followed by ionomycin/phorbol 12-myristate 13-acetate stimulation and measured after 4 hrs by luciferase reporter assay; type: cell-based; settings: time 6.0 hrs; method in brief: as §3
[19] = Toxicity in BALB/c mouse xenografted with mouse 4T1 cells assessed as effect on health conditions at 5 mg/kg, […]; type: organism-based; settings: in vivo, ip, time 5 day
[20] = tested on: 4T1; assay: Anti-angiogenesis activity against mouse 4T1 cells xenografted in BALB/c mouse at 5 mg/kg, ip measured after 15 days by anti-CD31 staining based immunohistochemistry analysis; type: functional, organism-based; settings: time 15.0 day
[21] = Toxicity in BALB/c mouse xenografted with mouse 4T1 cells assessed as effect on body weight at 5 mg/kg, […]; type: organism-based; settings: in vivo, ip, 120 h, time 5 day
[22] = tested on: 4T1; assay: Antitumor activity against mouse 4T1 cells xenografted in BALB/c mouse assessed as decrease in tumor weight at 50 mg/kg, ip measured after 15 days; type: functional, organism-based; settings: time 15.0 day
Method in brief: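 Female BALB/c mice (8 weeks, 18–19 g) given 0.5 × 10⁶ 4T1 cells in 1:1 DMEM/Matrigel into the number four mammary fat pad. Treatment began at day 11, once tumors exceeded 100 mm³, with randomization to groups of 9–10. Dosing was ip, daily Monday to Friday, for 15 days with DMSO vehicle. Tumors were then excised and weighed; body weight and health were followed.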

SMILES: CS(=O)(=O)NCc1cccc(NC(=O)c2ccc3[nH]ccc3c2)c1
- Activity [1]: Dde
- Activity [2]: Dde
- Activity [3]: Non-Toxic
- inhibition [4]: Active
- inhibition [5]: 80%
- Activity [6]: Active
- Activity [7]: Active
- Activity [8]: Active
- Activity [9]: Non-Toxic
- Activity [10]: Active
- inhibition [11]: Active
- Activity [12]: Non-Toxic
- Activity [13]: Dde
- Activity [14]: Non-Toxic
- inhibition [15]: Dde
- Activity [16]: Non-Toxic
- Activity [17]: Active

SMILES: CCc1ccc(C(=O)Nc2cccc(CNS(C)(=O)=O)c2)cc1
- inhibition [18]: 60%
- Activity [17]: Active

SMILES: CNc1ccc(C(=O)NCC(=O)Nc2cccc(S(=O)(=O)NCC(=O)O)c2)cc1
- Activity [10]: Active
- inhibition [18]: 60%

SMILES: O=C(O)CNS(=O)(=O)c1cccc(NC(=O)CNC(=O)OCc2ccccc2)c1
- Activity [10]: Active
- inhibition [18]: 60%

SMILES: O=C(CNC(=O)c1ccc2[nH]ccc2c1)Nc1cccc(S(=O)(=O)N2CCCCC2)c1
- Activity [10]: Active
- inhibition [18]: 60%
- inhibition [15]: Dde

SMILES: O=C(O)CNS(=O)(=O)c1cccc(NC(=O)CNC(=O)c2csc3ccccc23)c1
- Activity [10]: Active
- inhibition [18]: 60%

SMILES: Cc1ccc(C(=O)NCC(=O)Nc2cc(S(=O)(=O)Nc3ccc(Cl)cc3)ccc2Cl)s1
- Activity [1]: Dde
- Activity [2]: Dde
- Activity [3]: Non-Toxic
- inhibition [4]: Active
- inhibition [5]: 80%
- Activity [6]: Active
- Activity [9]: Non-Toxic
- Activity [10]: Active
- inhibition [11]: Active
- Activity [12]: Non-Toxic
- Activity [13]: Dde
- Activity [14]: Non-Toxic
- inhibition [15]: Dde
- Activity [16]: Non-Toxic

SMILES: CS(=O)(=O)NCc1cccc(NC(=O)Cc2ccsc2)c1
- Activity [8]: Active
- inhibition [18]: 60%
- Activity [17]: Active

SMILES: CCc1ccc(C(=O)NCC(=O)Nc2cccc(S(=O)(=O)NCC(=O)O)c2)cc1
- Activity [10]: Active
- inhibition [18]: 60%

SMILES: O=C(O)CNS(=O)(=O)c1cccc(NC(=O)CNC(=O)c2cnc3ccccc3c2)c1
- Activity [10]: Active
- inhibition [18]: 60%

SMILES: C=CC[C@@H]1/C=C(\C)C[C@H](C)C[C@H](OC)[C@H]2O[C@@](O)(C(=O)C(=O)N3CCCC[C@H]3C(=O)O[C@H](/C(C)=C/[C@@H]3CC[C@@H](O)[C@H](OC)C3)[C@H](C)[C@@H](O)CC1=O)[C@H](C)C[C@@H]2OC [TACROLIMUS ANHYDROUS]
- Activity [19]: Non-Toxic
- Activity [20]: Active
- Activity [21]: Non-Toxic
- Activity [22]: Active

SMILES: O=C(O)CNS(=O)(=O)c1cccc(NC(=O)CNC(=O)Cc2ccsc2)c1
- Activity [10]: Active
- inhibition [18]: 60%

SMILES: CS(=O)(=O)NCc1cccc(NC(=O)c2csc3ccccc23)c1
- Activity [1]: Dde
- Activity [2]: Dde
- inhibition [4]: Active
- inhibition [5]: 80%
- inhibition [11]: Active
- Activity [13]: Dde
- inhibition [15]: Dde
- Activity [17]: Active
